Measured values published in ChEMBL document CHEMBL4373703 (J Med Chem, 2019).
pKi: −log10 of the molar value. In brackets after ≈: the same amount, converted by molar mass. Activity calls are given as the source filed them. The rule behind the calls is not given here.

Legend:
[1] = Tmax in Mongrel dog at 3 mg/kg, po administered as suspension; type: ADME, organism-based, Canis lupus familiaris; conditions: in vivo
Mus musculus [2] = assay: Antiarthritic activity in […] model of collagen-induced arthritis assessed as reduction in ankle swelling at 30 mg/kg, po administered via gavage once daily starting from day 6 to day 16 and measured from day 10 to day 17 by caliper method; type: functional, organism-based
In short: (§1)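 Female Lewis rats with semi-established type II collagen arthritis were dosed by oral gavage once daily on days 6–16 with vehicle (20% hydroxypropyl-beta-cyclodextrin in H2O), test agent (0.3–30 mg/kg) or methotrexate 0.1 mg/kg. Ankle thickness was measured daily by caliper, and animals were terminated on day 17. n = 10 per treatment group, 4 normal controls; ANOVA vs vehicle, P ≤ 0.05.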

Mus musculus [3] = assay: Inhibition of B cell activation in C57BL/6 mouse at 1 mg/kg, po after 0.25 hr relative to control; type: functional
[4] = Half-life in Wistar rat plasma at 2 mg/kg, iv or 10 mg/kg, po administered as suspension; type: ADME, organism-based
Mus musculus [5] = assay: Antiarthritic activity in […] model of collagen-induced arthritis assessed as reduction in ankle swelling at 3 mg/kg, po administered via gavage once daily starting from day 6 to day 16 and measured from day 11 to day 17 by caliper method; type: functional, organism-based; in short: as §1
Rattus norvegicus [6] = assay: Antiarthritic activity in Lewis rat model of collagen-induced arthritis assessed as reduction in ankle histopathological scores at 3 mg/kg, po administered via gavage once daily starting from day 6 to day 16 relative to control; set-up: scale not given: the % may be the effect or the level left
[7] = Tmax in Wistar rat at 10 mg/kg, po administered as suspension; type: ADME, organism-based; conditions: in vivo
[8] = Kinetic solubility of the compound; type: physicochemical; conditions: read-out: Kinetic_solubility
Mus musculus [9] = assay: Antiarthritic activity in […] model of collagen-induced arthritis assessed as reduction in ankle swelling at 10 mg/kg, po administered via gavage once daily starting from day 6 to day 16 and measured from day 11 to day 17 by caliper method; type: functional, organism-based; in short: as §1
[10] = Apparent permeability across apical to basolateral side in human Caco2 cells at 1 uM incubated for 2 hrs by LC-MS/MS analysis; type: ADME, cell-based; conditions: Caco-2
Mus musculus [11] = assay: Inhibition of B cell activation in C57BL/6 mouse at 1 mg/kg, po after 24 hr relative to control; type: functional
In short: (§2)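 Normal C57BL/6 mice received a single oral dose of 1 mg/kg and were tested in an in vivo B cell stimulation assay. Inhibition of B cell activation was read at 1 h and 24 h after dosing.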

[12] = Oral bioavailability in Wistar rat at 10 mg/kg; type: ADME, organism-based; conditions: in vivo
Mus musculus [13] = assay: Inhibition of B cell activation in C57BL/6 mouse at 1 mg/kg, po after 1 hr relative to control; type: functional; in short: as §2
[14] = Half-life in Mongrel dog plasma at 1 mg/kg, iv or 3 mg/kg, po administered as suspension; type: ADME, organism-based, Canis lupus familiaris
[15] = biological target: T1, Tyrosine-protein kinase Tec (Homo sapiens, UniProt P42680); assay: Inhibition of N-terminal His6-tagged human TEC (174 to end aminoacids) expressed in baculovirus infected Sf21 cells at 1 uM; conditions: sf21, 1 µM
T1 sequence (P42680 whole entry): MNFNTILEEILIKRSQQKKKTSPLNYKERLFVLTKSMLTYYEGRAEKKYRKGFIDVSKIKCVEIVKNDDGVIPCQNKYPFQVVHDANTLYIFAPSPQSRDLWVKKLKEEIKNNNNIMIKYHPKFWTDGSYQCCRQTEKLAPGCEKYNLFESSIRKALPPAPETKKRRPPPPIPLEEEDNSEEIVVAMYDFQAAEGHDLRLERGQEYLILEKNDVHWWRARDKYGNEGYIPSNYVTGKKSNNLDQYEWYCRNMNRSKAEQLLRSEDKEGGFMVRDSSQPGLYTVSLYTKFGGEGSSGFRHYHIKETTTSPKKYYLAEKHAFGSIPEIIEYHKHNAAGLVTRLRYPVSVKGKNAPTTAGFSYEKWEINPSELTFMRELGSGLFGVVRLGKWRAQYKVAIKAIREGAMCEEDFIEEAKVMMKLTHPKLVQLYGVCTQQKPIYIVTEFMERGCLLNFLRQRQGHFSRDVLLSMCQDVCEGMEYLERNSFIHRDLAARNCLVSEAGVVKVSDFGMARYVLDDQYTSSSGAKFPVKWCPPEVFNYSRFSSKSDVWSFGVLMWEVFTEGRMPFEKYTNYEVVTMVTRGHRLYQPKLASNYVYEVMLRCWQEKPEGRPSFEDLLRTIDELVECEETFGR

Rattus norvegicus [16] = assay: Antiarthritic activity in Lewis rat model of collagen-induced arthritis assessed as reduction in ankle histopathological scores at 1 mg/kg, po administered via gavage once daily starting from day 6 to day 16 relative to control; set-up: scale not given: the % may be the effect or the level left
Rattus norvegicus [17] = assay: Antiarthritic activity in Lewis rat model of collagen-induced arthritis assessed as reduction in ankle histopathological scores at 10 mg/kg, po administered via gavage once daily starting from day 6 to day 16 relative to control; set-up: scale not given: the % may be the effect or the level left
[18] = Cmax in C57BL/6 mouse at 1 mg/kg, po; type: ADME, organism-based; set-up: dose 1 mg/kg, route oral; conditions: in vivo
[19] = Intrinsic clearance in human liver microsomes at 1 uM in presence of NADPH measured up to 30 mins by LC-MS/MS analysis; type: ADME, Microsome; conditions: read-out: CLH
[20] = Tmax in NMRI mouse at 3 mg/kg, po administered as suspension; type: ADME, organism-based; conditions: in vivo
[21] = Oral bioavailability in NMRI mouse at 3 mg/kg; type: ADME, organism-based; conditions: in vivo
[22] = biological target: Voltage-gated inwardly rectifying potassium channel KCNH2 (Homo sapiens, UniProt Q12809); assay: Inhibition of human ERG expressed in HEK293 cells at -80 mV holding potential by […]; type: cell-based
Voltage-gated inwardly rectifying potassium channel KCNH2, sequence (Q12809 whole entry): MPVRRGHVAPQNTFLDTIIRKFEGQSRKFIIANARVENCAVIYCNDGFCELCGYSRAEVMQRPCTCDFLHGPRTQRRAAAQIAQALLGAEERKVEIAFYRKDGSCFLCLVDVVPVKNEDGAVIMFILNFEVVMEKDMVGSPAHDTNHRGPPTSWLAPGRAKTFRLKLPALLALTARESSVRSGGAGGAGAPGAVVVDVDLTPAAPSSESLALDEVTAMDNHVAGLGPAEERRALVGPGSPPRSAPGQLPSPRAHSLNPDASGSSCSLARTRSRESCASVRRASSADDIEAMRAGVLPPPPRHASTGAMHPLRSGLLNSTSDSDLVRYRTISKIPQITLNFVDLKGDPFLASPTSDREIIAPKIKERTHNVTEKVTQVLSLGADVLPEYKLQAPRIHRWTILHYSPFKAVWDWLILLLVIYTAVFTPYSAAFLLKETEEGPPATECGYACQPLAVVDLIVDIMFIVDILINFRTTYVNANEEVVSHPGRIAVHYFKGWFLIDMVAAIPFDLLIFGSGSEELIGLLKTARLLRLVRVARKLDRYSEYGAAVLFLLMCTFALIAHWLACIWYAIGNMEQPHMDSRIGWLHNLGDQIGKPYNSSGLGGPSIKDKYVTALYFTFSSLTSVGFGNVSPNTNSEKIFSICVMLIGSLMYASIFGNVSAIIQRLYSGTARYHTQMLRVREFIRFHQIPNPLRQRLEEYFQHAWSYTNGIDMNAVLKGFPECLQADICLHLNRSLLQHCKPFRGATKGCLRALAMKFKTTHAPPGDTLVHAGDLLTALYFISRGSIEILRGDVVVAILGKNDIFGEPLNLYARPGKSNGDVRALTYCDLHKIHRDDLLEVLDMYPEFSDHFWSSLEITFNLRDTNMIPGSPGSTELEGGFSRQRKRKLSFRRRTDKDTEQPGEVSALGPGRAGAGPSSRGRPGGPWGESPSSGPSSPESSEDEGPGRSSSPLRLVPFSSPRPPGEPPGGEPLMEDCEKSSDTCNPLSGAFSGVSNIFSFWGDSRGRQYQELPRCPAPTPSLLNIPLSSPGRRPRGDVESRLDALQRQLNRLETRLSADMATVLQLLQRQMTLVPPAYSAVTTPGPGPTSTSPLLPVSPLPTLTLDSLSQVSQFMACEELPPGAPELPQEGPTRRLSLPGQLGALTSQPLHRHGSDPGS

Rattus norvegicus [23] = assay: Antiarthritic activity in Lewis rat model of collagen-induced arthritis assessed as reduction in ankle histopathological scores at 30 mg/kg, po administered via gavage once daily starting from day 6 to day 16 relative to control; set-up: scale not given: the % may be the effect or the level left
Rattus norvegicus [24] = assay: Antiarthritic activity in Lewis rat model of collagen-induced arthritis assessed as reduction in ankle histopathological scores at 0.3 mg/kg, po administered via gavage once daily starting from day 6 to day 16 relative to control; set-up: scale not given: the % may be the effect or the level left
[25] = Stability of the compound in plasma (unknown origin) assessed as compound remaining at 4 hrs; type: ADME, cell-free; conditions: read-out: Stability
[26] = Half-life in NMRI mouse plasma at 1 mg/kg, iv or 3 mg/kg, po administered as suspension; type: ADME, organism-based

C=CC(=O)N1CCC(CNc2ncnc(N)c2-c2ccc(Oc3ccccc3)cc2)CC1 [EVOBRUTINIB]
Tmax [1]: 0.25 to 1 h | Activity (Mus musculus [2]): Active | inhibition (INH) (Mus musculus [3]): 17% | half-life [4]: 1 h | Activity (Mus musculus [5]): Active | Activity (Rattus norvegicus [6]): 42% | Tmax [7]: 0.25 to 1 h | solubility kinetic [8]: 60 µM (≈ 25.8 µg/mL) | Activity (Mus musculus [9]): Active | Papp A→B at 2 h, 1 µM [10]: 22 ×10⁻⁶ cm/s | inhibition (INH) (Mus musculus [11]): 25% | bioavailability [12]: < 5% | inhibition (INH) (Mus musculus [13]): 71% | half-life [14]: 1 h | inhibition (INH) [15]: Active | Activity (Rattus norvegicus [16]): 3% | Activity (Rattus norvegicus [17]): 63% | Cmax [18]: 52 nM | microsomal CLint at 1 µM [19]: 110 µL/min/mg | Tmax [20]: 0.25 to 1 h | bioavailability [21]: ≤ 25% | pKi [22]: 5.51 | Activity (Rattus norvegicus [23]): 94% | Activity (Rattus norvegicus [24]): 1% | remaining at 4 h [25]: 81% | half-life [26]: 1 h
